According to ChEMBL document CHEMBL1811814, “Synthesis and evaluation of indole, pyrazole, chromone and pyrimidine based conjugates for tumor growth inhibitory activities--development of highly efficacious cytotoxic agents” (Eur J Med Chem, 2010):

What was measured:
Type in all cases: functional
Set-up in all cases: scale not given: the % may be the effect or the level left
CCRF-CEM = test: Growth inhibition of human CCRF-CEM cells assessed tumor cell growth at 10^-5 M
In short: (§1)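 NCI 60-human-tumor-cell-line panel screen. Each compound was tested at a single concentration of 10^-5 M, and percent growth of tumor cells was recorded for each cell line. Growth inhibition was expressed from these percent-growth values.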

HL-60(TB) = test: Growth inhibition of human HL-60(TB) cells assessed tumor cell growth at 10^-5 M
In short: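 HL-60(TB), part of the 60-line panel, tested at a single concentration of 10^-5 M. The read-out is percent tumor cell growth relative to untreated growth.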

K562 = test: Growth inhibition of human K562 cells assessed tumor cell growth at 10^-5 M; in short: as §1
MOLT-4 = test: Growth inhibition of human MOLT4 cells assessed tumor cell growth at 10^-5 M; in short: as §1
[1] = Growth inhibition of human […] cells assessed tumor cell growth at 10^-5 M; in short: as §1
SR = test: Growth inhibition of human SR cells assessed tumor cell growth at 10^-5 M
In short: (§2)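 Single-dose screen at 10^-5 M across the 60 human tumor cell line panel, run to NCI standards. The value is the percent growth of each cell line in the presence of compound. Compounds active at this dose moved on to five-concentration testing (10^-4 to 10^-8 M).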

A549 = test: Growth inhibition of human A549 cells assessed tumor cell growth at 10^-5 M; in short: as §1
EKVX = test: Growth inhibition of human EKVX cells assessed tumor cell growth at 10^-5 M; in short: as §1
HOP-62 = test: Growth inhibition of human HOP62 cells assessed tumor cell growth at 10^-5 M; in short: as §1
HOP-92 = test: Growth inhibition of human HOP92 cells assessed tumor cell growth at 10^-5 M; in short: as §1
NCI-H226 = test: Growth inhibition of human NCI-H226 cells assessed tumor cell growth at 10^-5 M; in short: as §1
NCI-H23 = test: Growth inhibition of human NCI-H23 cells assessed tumor cell growth at 10^-5 M; in short: as §1
NCI-H322M = test: Growth inhibition of human NCI-H322M cells assessed tumor cell growth at 10^-5 M; in short: as §1
NCI-H460 = test: Growth inhibition of human NCI-H460 cells assessed tumor cell growth at 10^-5 M; in short: as §1
COLO 205 = test: Growth inhibition of human COLO205 cells assessed tumor cell growth at 10^-5 M; in short: as §1
HCC 2998 = test: Growth inhibition of human HCC2998 cells assessed tumor cell growth at 10^-5 M; in short: as §1
HCT-116 = test: Growth inhibition of human HCT116 cells assessed tumor cell growth at 10^-5 M; in short: as §1
HCT-15 = test: Growth inhibition of human HCT15 cells assessed tumor cell growth at 10^-5 M; in short: as §1
HT-29 = test: Growth inhibition of human HT-29 cells assessed tumor cell growth at 10^-5 M; in short: as §1
KM12 = test: Growth inhibition of human KM12 cells assessed tumor cell growth at 10^-5 M; in short: as §1
SW-620 = test: Growth inhibition of human SW620 cells assessed tumor cell growth at 10^-5 M; in short: as §2
SF-268 = test: Growth inhibition of human SF268 cells assessed tumor cell growth at 10^-5 M; in short: as §1
SF-295 = test: Growth inhibition of human SF295 cells assessed tumor cell growth at 10^-5 M; in short: as §1
SF-539 = test: Growth inhibition of human SF539 cells assessed tumor cell growth at 10^-5 M; in short: as §1
SNB-19 = test: Growth inhibition of human SNB19 cells assessed tumor cell growth at 10^-5 M; in short: as §2
SNB-75 = test: Growth inhibition of human SNB75 cells assessed tumor cell growth at 10^-5 M; in short: as §2
U-251 = test: Growth inhibition of human U251 cells assessed tumor cell growth at 10^-5 M; in short: as §2
LOX IMVI = test: Growth inhibition of human LOXIMVI cells assessed tumor cell growth at 10^-5 M; in short: as §1
Malme-3M = test: Growth inhibition of human MALME-3M cells assessed tumor cell growth at 10^-5 M; in short: as §1
M14 = test: Growth inhibition of human M14 cells assessed tumor cell growth at 10^-5 M; in short: as §1
MDA-MB-435 = test: Growth inhibition of human MDA-MB-435 cells assessed tumor cell growth at 10^-5 M; in short: as §1
SK-MEL-2 = test: Growth inhibition of human SK-MEL-2 cells assessed tumor cell growth at 10^-5 M; in short: as §1
SK-MEL-28 = test: Growth inhibition of human SK-MEL-28 cells assessed tumor cell growth at 10^-5 M; in short: as §1
SK-MEL-5 = test: Growth inhibition of human SK-MEL-5 cells assessed tumor cell growth at 10^-5 M; in short: as §1
UACC-257 = test: Growth inhibition of human UACC257 cells assessed tumor cell growth at 10^-5 M; in short: as §2
UACC-62 = test: Growth inhibition of human UACC62 cells assessed tumor cell growth at 10^-5 M; in short: as §2
IGROV-1 = test: Growth inhibition of human IGROV1 cells assessed tumor cell growth at 10^-5 M; in short: as §1
OVCAR-3 = test: Growth inhibition of human OVCAR3 cells assessed tumor cell growth at 10^-5 M; in short: as §1
OVCAR-4 = test: Growth inhibition of human OVCAR4 cells assessed tumor cell growth at 10^-5 M; in short: as §1
OVCAR-5 = test: Growth inhibition of human OVCAR5 cells assessed tumor cell growth at 10^-5 M; in short: as §1
OVCAR-8 = test: Growth inhibition of human OVCAR8 cells assessed tumor cell growth at 10^-5 M; in short: as §1
NCI/ADR-RES = test: Growth inhibition of human NCI/ADR-RES cells assessed tumor cell growth at 10^-5 M; in short: as §1
SK-OV-3 = test: Growth inhibition of human SKOV3 cells assessed tumor cell growth at 10^-5 M; in short: as §1
786-0 = test: Growth inhibition of human 786-0 cells assessed tumor cell growth at 10^-5 M; in short: as §1
A498 = test: Growth inhibition of human A498 cells assessed tumor cell growth at 10^-5 M; in short: as §1
ACHN = test: Growth inhibition of human ACHN cells assessed tumor cell growth at 10^-5 M; in short: as §1
CAKI-1 = test: Growth inhibition of human Caki1 cells assessed tumor cell growth at 10^-5 M; in short: as §1
RXF 393 = test: Growth inhibition of human RXF393 cells assessed tumor cell growth at 10^-5 M; in short: as §1
SN12C = test: Growth inhibition of human SN12C cells assessed tumor cell growth at 10^-5 M; in short: as §1
UO-31 = test: Growth inhibition of human UO31 cells assessed tumor cell growth at 10^-5 M; in short: as §2
PC-3 = test: Growth inhibition of human PC3 cells assessed tumor cell growth at 10^-5 M; in short: as §1
DU-145 = test: Growth inhibition of human DU145 cells assessed tumor cell growth at 10^-5 M; in short: as §1
MCF7 = test: Growth inhibition of human MCF7 cells assessed tumor cell growth at 10^-5 M; in short: as §1
MDA-MB-231 = test: Growth inhibition of human MDA-MB-231 cells assessed tumor cell growth at 10^-5 M; in short: as §1
[2] = Growth inhibition of human Hs 578T cells assessed tumor cell growth at 10^-5 M; in short: as §1
BT-549 = test: Growth inhibition of human BT549 cells assessed tumor cell growth at 10^-5 M; in short: as §1
T47D = test: Growth inhibition of human T47D cells assessed tumor cell growth at 10^-5 M; in short: as §2
MDA-MB-468 = test: Growth inhibition of human MDA-MB-468 cells assessed tumor cell growth at 10^-5 M; in short: as §1
NCI-H522 = test: Growth inhibition of human NCI-H522 cells assessed tumor cell growth at 10^-5 M; in short: as §1
TK-10 = test: Growth inhibition of human TK10 cells assessed tumor cell growth at 10^-5 M; in short: as §2

CC1=NN(c2cccc(Cl)c2)C(=O)/C1=C\c1coc2ccccc2c1=O
Activity (CCRF-CEM): 97.52% | Activity (HL-60(TB)): 106.16% | Activity (K562): 109.12% | Activity (MOLT-4): 102.14% | Activity [1]: 72.35% | Activity (SR): 96.27% | Activity (A549): 102.67% | Activity (EKVX): 110.36% | Activity (HOP-62): 110.49% | Activity (HOP-92): 91.19% | Activity (NCI-H226): 93.17% | Activity (NCI-H23): 88.35% | Activity (NCI-H322M): 121.02% | Activity (NCI-H460): 112.85% | Activity (COLO 205): 138.42% | Activity (HCC 2998): 94.86% | Activity (HCT-116): 106.06% | Activity (HCT-15): 92.73% | Activity (HT-29): 114.92% | Activity (KM12): 113.31% | Activity (SW-620): 98.74% | Activity (SF-268): 101.34% | Activity (SF-295): 127.24% | Activity (SF-539): 95.06% | Activity (SNB-19): 102.59% | Activity (SNB-75): 94.9% | Activity (U-251): 97.41% | Activity (LOX IMVI): 92.97% | Activity (Malme-3M): 107.7% | Activity (M14): 63.48% | Activity (MDA-MB-435): 110.64% | Activity (SK-MEL-2): 96.49% | Activity (SK-MEL-28): 109.94% | Activity (SK-MEL-5): 109.62% | Activity (UACC-257): 98.36% | Activity (UACC-62): 92.44% | Activity (IGROV-1): 105.92% | Activity (OVCAR-3): 123.01% | Activity (OVCAR-4): 99.9% | Activity (OVCAR-5): 93.56% | Activity (OVCAR-8): 99.11% | Activity (NCI/ADR-RES): 87.3% | Activity (SK-OV-3): 103.95% | Activity (786-0): 77.33% | Activity (A498): 114.05% | Activity (ACHN): 96.23% | Activity (CAKI-1): 96.64% | Activity (RXF 393): 96.69% | Activity (SN12C): 100.25% | Activity (UO-31): 82.13% | Activity (PC-3): 108.19% | Activity (DU-145): 115.23% | Activity (MCF7): 86.4% | Activity (MDA-MB-231): 98.59% | Activity [2]: 96.45% | Activity (BT-549): 98.21% | Activity (T47D): 92.99% | Activity (MDA-MB-468): 106.03%

O=C1/C(=C\c2cn(C(=O)c3ccc(Cl)cc3)c3ccccc23)c2ccccc2N1C(=O)c1ccc(Cl)cc1
Activity (HL-60(TB)): 54.1% | Activity (K562): 83.8% | Activity (MOLT-4): 61.5% | Activity [1]: 57.4% | Activity (SR): 56.1% | Activity (A549): 63.2% | Activity (EKVX): 70.7% | Activity (HOP-62): 61.3% | Activity (NCI-H226): 89.4% | Activity (NCI-H23): 83.1% | Activity (NCI-H322M): 98.5% | Activity (NCI-H460): 86% | Activity (NCI-H522): 6% | Activity (COLO 205): 104.7% | Activity (HCT-116): 65.1% | Activity (HCT-15): 65.8% | Activity (HT-29): 70.4% | Activity (KM12): 24.2% | Activity (SW-620): 93.1% | Activity (SF-268): 77.5% | Activity (SF-295): 101.9% | Activity (SF-539): 67.3% | Activity (SNB-19): 98.2% | Activity (SNB-75): 54.4% | Activity (U-251): 74.1% | Activity (LOX IMVI): 67.7% | Activity (Malme-3M): 126% | Activity (M14): 79.1% | Activity (MDA-MB-435): 97.5% | Activity (SK-MEL-2): 49.8% | Activity (SK-MEL-28): 103% | Activity (SK-MEL-5): 74.8% | Activity (UACC-62): 88.9% | Activity (IGROV-1): 80% | Activity (OVCAR-3): 84.2% | Activity (OVCAR-4): 71.9% | Activity (OVCAR-5): 114.7% | Activity (OVCAR-8): 78.6% | Activity (NCI/ADR-RES): 83.4% | Activity (SK-OV-3): 77% | Activity (786-0): 93.7% | Activity (A498): 81% | Activity (ACHN): 63.2% | Activity (CAKI-1): 73.8% | Activity (RXF 393): 83.2% | Activity (SN12C): 80.7% | Activity (TK-10): 55.3% | Activity (UO-31): 64.4% | Activity (PC-3): 65.7% | Activity (DU-145): 85% | Activity (MCF7): 71.1% | Activity (MDA-MB-231): 81.2% | Activity [2]: 80.5% | Activity (T47D): 61.7% | Activity (MDA-MB-468): 51.7%
